# ChEMBL document CHEMBL1833815, “Novel inhibitors of NRH:quinone oxidoreductase 2 (NQO2): crystal structures, biochemical activity, and intracellular effects of imidazoacridin-6-ones” (J Med Chem, 2011)
# Active and inactive are the calls of the source. No cut-off for these calls is given here.
# How the values were obtained:
# HCT-116 [1] = experiment: Cytotoxicity against human HCT116 cells after 24 hrs by MTT assay; type: cell-based; conditions: HCT-116, 24 h
# Procedure, shortened: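 HCT116 cells in RPMI-1640 with 10% FCS and 2 mM glutamine, seeded at 2.5 × 10³ per well and attached overnight. Exposed to compound for 24 h, then drug replaced with fresh medium, growth to 96 h total. MTT 1.5 mM final for 4 h, formazan in DMSO, A540. IC50 = concentration giving 50% OD reduction versus vehicle; ≥3 separate experiments.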
# HCT-116 [2] = experiment: Cytotoxicity against human HCT116 cells after 96 hrs by MTT assay; type: cell-based; conditions: HCT-116, 96 h
# Procedure, shortened: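 HCT116 cells in RPMI-1640 with 10% FCS and 2 mM glutamine, seeded at 2.5 × 10³ per well, left overnight, then exposed continuously for 96 h in full medium. Viability by MTT (1.5 mM final, 4 h, DMSO solubilization, A540). IC50 = concentration reducing OD by 50% relative to vehicle controls; repeated on at least three occasions.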
# [3] = molecular target: T1, Ribosyldihydronicotinamide dehydrogenase [quinone] (Homo sapiens, UniProt P16083); experiment: Inhibition of human recombinant NQO2 assessed as reduction of DCPIP by spectrophotometry
# T1 sequence (P16083 whole entry): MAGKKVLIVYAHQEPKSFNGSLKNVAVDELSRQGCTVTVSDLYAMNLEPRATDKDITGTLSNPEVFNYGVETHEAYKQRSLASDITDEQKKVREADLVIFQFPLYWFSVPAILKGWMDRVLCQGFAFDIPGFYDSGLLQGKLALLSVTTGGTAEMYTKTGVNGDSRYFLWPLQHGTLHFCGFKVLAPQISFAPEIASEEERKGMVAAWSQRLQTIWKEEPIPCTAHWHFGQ
# Procedure, shortened: (§1)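 Recombinant human NQO2 (His-tag/size-exclusion purified from E. coli BL21) diluted to give about 0.1 A/min. Assay in 50 mM phosphate pH 7.4 with 40 μM DCPIP, 200 μM NRH, and inhibitor in DMSO (1.0% v/v final), with or without 2 μM BSA, at 37 °C. DCPIP reduction followed at 600 nm. IC50 = 50% reduction of initial rate by nonlinear fit; triplicates, three experiments.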
# [4] = molecular target: T2, Ribosyldihydronicotinamide dehydrogenase [quinone] (Homo sapiens) (UniProt P16083); experiment: Ratio of IC50 for human recombinant NQO2 in the presence of BSA to IC50 for human recombinant NQO2 in the absence of BSA; procedure, shortened: as §1
# T2 sequence (whole entry): T1 sequence (P16083 whole entry)
# [5] = molecular target: T1, Ribosyldihydronicotinamide dehydrogenase [quinone]; experiment: Inhibition of human recombinant NQO2 assessed as reduction of DCPIP by spectrophotometry in the presence of 2 uM BSA
# Procedure, shortened: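 Recombinant human NQO2 (His-tag/size-exclusion purified, expressed in BL21 codon+ cells) in 50 mM phosphate pH 7.4 with 40 μM DCPIP and 200 μM NRH, 2 μM BSA present, inhibitor in DMSO (1.0% v/v final), 37 °C. DCPIP reduction followed at 600 nm; IC50 = 50% drop in initial rate by nonlinear fit; triplicates, three experiments.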
# [6] = Drug uptake in nucleus of human MDA468 cells assessed as subcellular localization at 5 uM after 3 hrs by phalloidin-based fluorescent imaging; type: ADME, cell-based; conditions: mda-mb-468, 3 h
# Procedure, shortened: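 MDA-MB-468 cells grown on coverslips to about 70% confluency, exposed 3 h, fixed in 3.6% formaldehyde plus 0.2% glutaraldehyde, permeabilised with 0.1% Triton X-100, blocked in 10% BSA, stained with Alexa Fluor 568 phalloidin (1:1000) for actin. Imaged by fluorescence microscopy; compound excited at 340 nm, emission 520 nm; phalloidin read at 568 nm.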
# Nucleic Acid = experiment: Binding affinity to calf thymus DNA assessed as increase in melting temperature at 10 uM; type: nucleic-acid assay; conditions: Bos taurus
# Procedure, shortened: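 Calf thymus DNA (20 μg/mL) with 10 μM compound in low-salt phosphate buffer (7.5 mM NaH₂PO₄, 1 mM EDTA, pH 7.0). Cuvettes heated from 37 to 98 °C with A260 read at every degree. Tm taken from at least three independent determinations; 10 μM adriamycin served as positive control.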
# [7] = Drug uptake in cytoplasm of human MDA468 cells at 25 uM after 3 hrs by phalloidin-based fluorescence imaging; type: ADME, cell-based; conditions: mda-mb-468, 3 h
# Procedure, shortened: (§2)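 MDA-MB-468 cells on coverslips at about 70% confluence treated 3 h. Fixed in 3.6% formaldehyde plus 0.2% glutaraldehyde, permeabilized with 0.1% Triton X-100, blocked in 10% BSA. Counterstained with Alexa Fluor 568 phalloidin (1:1000) to show actin architecture. Compound fluorescence imaged at excitation 340 nm, emission 520 nm; phalloidin visualized at 568 nm.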
# [8] = Drug uptake in nucleus of human MDA468 cells assessed as subcellular localization at 25 uM after 3 hrs by phalloidin-based fluorescent imaging; type: ADME, cell-based; conditions: mda-mb-468, 3 h; procedure, shortened: as §2
# [9] = molecular target: T2, Ribosyldihydronicotinamide dehydrogenase [quinone] (Homo sapiens); experiment: Inhibition of NQO2-mediated activation of CB1954 in human MDA468 cells at 100 uM after 3 hrs in the presence of 100 uM […]; type: cell-based; conditions: MDA-MB-468
# Procedure, shortened: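 MDA468 cells exposed 3 h to inhibitor together with CB1954 (10 μM in figure; varying concentrations per methods) plus 100 μM NRH cofactor. Cells then washed with PBS, refed with fresh medium, and incubated to 96 h total. Viability measured by MTT assay; protection from CB1954 toxicity serves as a readout of cellular NQO2 inhibition.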
Structure (SMILES),IC50 (HCT-116 [1]),IC50 (HCT-116 [2]),IC50 [3],Ratio IC50 [4],IC50 [5],Drug uptake [6],Tm (Nucleic Acid),Drug uptake [7],Drug uptake [8],inhibition [9]
CN(C)CCNc1ccc2ncn3c4ccc(F)cc4c(=O)c1c23,2900 nM,660 nM,97 nM,,,,,,,
C[N+](C)([O-])CCNc1ccc2ncn3c4ccc(O)cc4c(=O)c1c23,38700 nM,19700 nM,42 nM,,,,,,,
Cc1nc2ccc(NCC[N+](C)(C)[O-])c3c(=O)c4ccccc4n1c23,34900 nM,16100 nM,56 nM,,,,,,,
Cc1nc2ccc(NCCN(C)C)c3c(=O)c4cc(O)ccc4n1c23,3010 nM,950 nM,90 nM,,,,,,,
COc1ccc2c(c1)c(=O)c1c(NCCN(C)C)ccc3ncn2c31,2100 nM,510 nM,59 nM,54,3200 nM,Active,88.6 °C,,,
COc1ccc2c(c1)c(=O)c1c(NCCN(C)C)ccc3nc(C)n2c31,1860 nM,460 nM,46 nM,,,,,,,
Cc1nc2ccc(NCC[N+](C)(C)[O-])c3c(=O)c4cc(F)ccc4n1c23,31000 nM,9200 nM,97 nM,,,,,,,
Cc1nc2ccc(NCCN(C)C)c3c(=O)c4cc(F)ccc4n1c23,2110 nM,510 nM,83 nM,,,,,,,
CN(C)CCNc1ccc2ncn3c4ccc(O)cc4c(=O)c1c23,1610 nM,370 nM,83 nM,,,,,,,
COc1ccc2c(c1)c(=O)c1c(NCC[N+](C)(C)[O-])ccc3ncn2c31,40300 nM,12800 nM,14 nM,7,98 nM,,85 °C,Active,Not Active,Active
Cc1nc2ccc(NCCN(C)C)c3c(=O)c4cc(Br)ccc4n1c23,1910 nM,440 nM,74 nM,,,,,,,
CCN(CC)CCNc1ccc2nc(C)n3c4ccc(O)cc4c(=O)c1c23,5460 nM,930 nM,54 nM,,,,,,,
COc1ccc2c(c1)c(=O)c1c(NCC[N+](C)(C)[O-])ccc3nc(C)n2c31,58200 nM,11400 nM,73 nM,,,,,,,
C[N+](C)([O-])CCNc1ccc2ncn3c4ccc(F)cc4c(=O)c1c23,40300 nM,17300 nM,205 nM,,,,,,,
COc1cccc2c1C(=O)c1c(O)c3c(c(O)c1C2=O)C[C@@](O)(C(=O)CO)C[C@@H]3O[C@H]1C[C@H](N)[C@H](O)[C@H](C)O1,,,,,,,90.8 °C,,,
C[N+](C)([O-])CCNc1ccc2ncn3c4ccccc4c(=O)c1c23,41000 nM,12100 nM,96 nM,6.5,,,,,,
CN(C)CCNc1ccc2ncn3c4ccccc4c(=O)c1c23,2530 nM,600 nM,115 nM,38,,,,,,
Cc1nc2ccc(NCCN(C)C)c3c(=O)c4ccccc4n1c23,1940 nM,500 nM,90 nM,,,,,,,
CCN(CC)CCNc1ccc2ncn3c4ccc(O)cc4c(=O)c1c23 [C-1311],4160 nM,1140 nM,126 nM,,,,,,,
Cc1nc2ccc(NCC[N+](C)(C)[O-])c3c(=O)c4cc(Br)ccc4n1c23,49000 nM,10600 nM,47 nM,,,,,,,
